Measured values from ChEMBL document CHEMBL4699454, “Mechanistic insights into the activation of ester prodrugs of 666-15” (Bioorg Med Chem Lett, 2020).

Experiments:
[1] = Stability of the compound in DMSO; assay type: physicochemical
[2] = Inhibition of CREB (unknown origin) expressed in HEK293T cells transfected with pCRE-RLuc assessed as inhibition of forskolin-induced CREB transcription activity by luciferase reporter gene assay; assay type: cell-based; conditions: Homo sapiens, HEK-293T
Summary of the method: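 HEK293T cells transiently transfected with pCRE-RLuc (Renilla luciferase under CREB control), treated with graded compound concentrations, then stimulated with forskolin to raise CREB phosphorylation; luciferase signal read. IC50 = concentration halving reporter transcription; mean ± SD of at least two experiments in triplicate. Prodrug stocks in DMF, parent in DMSO.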

MDA-MB-468 = assay: Antiproliferative activity against human MDA-MB-468 cells assessed as inhibition of cell growth incubated for 72 hrs by MTT assay; assay type: functional
Summary of the method: (§1)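 MTT viability read-out after 72 h exposure of TNBC cells to increasing compound concentrations. GI50 = concentration giving 50% growth inhibition; mean ± SD from at least two independent experiments run in duplicate. Stocks of the ester prodrugs prepared in DMF, parent compound stocks in DMSO.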

MDA-MB-231 = assay: Antiproliferative activity against human MDA-MB-231 cells assessed as inhibition of cell growth incubated for 72 hrs by MTT assay; assay type: functional; summary of the method: as §1
[3] = Aqueous solubility of the compound in distilled de-ionized water; assay type: physicochemical
[4] = Ratio of GI50 for human MDA-MB-231 cells to GI50 for human MDA-MB-468 cells assessed as cell growth inhibition measured after 72 hrs by MTT assay; assay type: functional
[5] = Stability of the compound in DMEM at 200 uM incubated for 5 to 30 mins in presence of 10% FBS by HPLC analysis; conditions: time min 5-30
Summary of the method: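 Compound at 200 μM incubated in DMEM with 10% FBS at 37 °C; aliquots withdrawn at various time points and analysed by HPLC, peaks assigned by comparison with authentic reference samples.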

Stabilty [1]	IC50 [2] [nM]	GI50 (MDA-MB-468) [nM]	GI50 (MDA-MB-231) [nM]	solubility [3] [mg/mL]	SMILES	Ratio IC50 [4]	Stability [5]
Unstable	250	32	670	> 100	Cl.Cl.NCCCOc1cc2ccccc2cc1C(=O)Nc1ccc(Cl)cc1OC(=O)c1cc2ccccc2cc1OCCN	10	Unstable
Unstable	260	45	540	–	NCCCOc1cc2ccccc2cc1C(=O)Oc1cc(Cl)ccc1NC(=O)c1cc2ccccc2cc1OCCN	10	–
–	–	–	–	< 0.5	Cl.NCCCOc1cc2ccccc2cc1C(=O)NCCOc1cc2ccccc2cc1C(=O)Nc1ccc(Cl)cc1O	–	–
